Published values of several laboratories.
Each line is one published result; the experiments were not run side by side.
Effect on: cell growth or viability

`FC(F)(F)c1cc(OCc2cc(-c3ccccn3)no2)c2ccccc2n1` has an IC50 of greater than 100 µM (LN-229; MTS; 72 h).
`Cc1c(-c2ccc(N3CCc4cccc(C(=O)Nc5nc6ccccc6s5)c4C3)nc2C(=O)O)cnn1CC12CC3CC(C1)CC(C(=O)NCCCCCCCCNc1cccc4c1C(=O)N(C1CCC(=O)NC1=O)C4=O)(C3)C2` (stereo not drawn) has an IC50 of 0.0041 µM (MOLT-4; MTS; 48 h).
The IC50 of `N#Cc1ccc(-c2cc(CNc3cccc4cccnc34)on2)cc1` is reported as 27.2 µM (LN-229; MTS; 72 h).
`COc1ccc2[nH]cc(C(=O)C(C#N)=Cc3cn(C)c4ccccc34)c2c1` gave an IC50 of 4.5 µM (MIA PaCa-2; MTT; 48 h).
With `Cc1ncsc1-c1ccc([C@H](C)NC(=O)[C@@H]2C[C@@H](O)CN2C(=O)[C@@H](NC(=O)CN2CCN(c3cc(-c4ccccc4O)nnc3N)CC2)C(C)(C)C)cc1` the IC50 was 0.0153 µM (LNCaP; ATP luminescence; 7 days).
`O=c1cc(OCc2cc(-c3ccccn3)no2)c2ccccc2o1` has an IC50 of greater than 100 µM (LN-229; MTS; 72 h).
`Nc1cccc2c1C(=O)N(C1CCC(=O)NC1=O)C2=O` (stereo not drawn) gave an IC50 of 1.5 µM (SU-DHL-2; CCK-8; 7 days).
For `CNc1cccc(Nc2nc(-c3ccncc3)nc3c2CNCC3)c1`, the IC50 was 45.2 µM (DU-145; MTT).
`Cc1c(-c2ccc(N3CCc4cccc(C(=O)Nc5nc6ccccc6s5)c4C3)nc2C(=O)O)cnn1CC12CC3CC(C1)CC(C(=O)NCCOCCNc1cccc4c1C(=O)N(C1CCC(=O)NC1=O)C4=O)(C3)C2` (stereo not drawn) has an IC50 of 0.0516 µM (MOLT-4; MTS; 48 h).
With `O=c1cc(OCc2cc(-c3ccc(C(F)(F)F)cc3)no2)c2ccccc2o1` the IC50 was greater than 100 µM (LN-229; MTS; 72 h).
`NS(=O)(=O)c1ccc(-n2nc(-c3nnc(CCl)o3)cc2-c2ccccc2)cc1` gave an IC50 of 26.3 µM (PaCa-2; fluorescence; 48 h).
With `Cc1c(-c2ccc(N3CCc4cccc(C(=O)Nc5nc6ccccc6s5)c4C3)nc2C(=O)O)cnn1CC12CC3CC(C1)CC(C(=O)NCCCCNc1cccc4c1C(=O)N(C1CCC(=O)NC1=O)C4=O)(C3)C2` (stereo not drawn) the IC50 was 0.0302 µM (MOLT-4; MTS; 48 h).
With `O=C(CSc1nc2ccccc2s1)N/N=C/c1ccc(OCC(=O)Nc2ccc([N+](=O)[O-])cc2)cc1` the IC50 was 4.39 µM (LN-229; MTS; 72 h).
The IC50 of `CC(=NNC(=O)c1cc(-c2ccccc2)n(-c2ccc(S(N)(=O)=O)cc2)n1)c1ccc(Br)cc1` is reported as 31.5 µM (PaCa-2; fluorescence; 48 h).
`COc1cccc2c1C(=O)c1c(O)c3c(c(O)c1C2=O)C[C@@](O)(C(=O)CO)C[C@@H]3O[C@H]1C[C@H](N)[C@H](O)[C@H](C)O1` gave an IC50 of 0.0339 µM (Jurkat; 96 h).
For `O=C(NO)c1ccc(Cn2cnc3c(Nc4ccc(Cl)cc4)ncnc32)cc1`, the IC50 was 0.91 µM (Jurkat; MTT; 72 h).
With `CCCOc1ccc2[nH]cc(C(=O)C(C#N)=Cc3cn(C)c4ccccc34)c2c1` the IC50 was 28.9 µM (MIA PaCa-2; MTT; 48 h).
`Cc1nc2c(n1CCCN1CCCCC1)C(=O)c1ccccc1C2=O` has an IC50 of 14.7 µM (MIA PaCa-2; MTT).
For `Cc1ncsc1-c1ccc([C@H](C)NC(=O)[C@@H]2C[C@@H](O)CN2C(=O)[C@@H](NC(=O)CCCCCCCNC(=O)c2nc(N3CCc4cccc(C(=O)Nc5nc6ccccc6s5)c4C3)ccc2-c2cnn(CC34CC5CC(CC(C5)C3)C4)c2C)C(C)(C)C)cc1`, the IC50 was 0.065 µM (MOLT-4; MTS; 48 h).
`Nc1ccccc1NC(=O)c1ccc(Cn2cnc3c(Nc4ccc(Br)cc4F)ncnc32)cc1` gave an IC50 of 0.45 µM (MOLT-4; MTT; 72 h).
`CCn1cc(C=C(C#N)C(=O)c2c[nH]c3cc(OC)c(OC)cc23)c2ccccc21` gave an IC50 of 13 µM (MIA PaCa-2; MTT; 48 h).
`NS(=O)(=O)c1ccc(-n2nc(C(=O)NN3C(=O)CCC3=O)cc2-c2ccccc2)cc1` has an IC50 of 27.4 µM (PaCa-2; fluorescence; 48 h).
`CCc1oc2cc(S(=O)(=O)Nc3ccc(S(=O)(=O)Nc4nccs4)cc3)ccc2c1C(=O)c1cc(Br)c(O)c(Br)c1` gave an IC50 of 62.2 µM (T47D; MTT; 96 h).
With `NS(=O)(=O)c1ccc(-n2nc(C(=O)NN=Cc3ccc(O)cc3)cc2-c2ccccc2)cc1` the IC50 was 8.53 µM (PaCa-2; fluorescence; 48 h).
`Cc1ncsc1-c1ccc([C@H](C)NC(=O)[C@H]2C[C@H](O)CN2C(=O)[C@@H](NC(=O)CCCCCCCS(=O)(=O)NC(=O)c2nc(N3CCc4cccc(C(=O)Nc5nc6ccccc6s5)c4C3)ccc2-c2cnn(CC34CC5CC(CC(C5)C3)C4)c2C)C(C)(C)C)cc1` has an IC50 of 0.931 µM (human Platelet; MTS; 48 h).
`Clc1ccc(-c2cc(CNc3cccc4cccnc34)on2)c(Cl)c1` gave an IC50 of 54.4 µM (LN-229; MTS; 72 h).
For `O=C(CSc1nc2ccccc2s1)N/N=C/c1ccc(OCC(=O)Nc2cccc([N+](=O)[O-])c2)cc1`, the IC50 was 15.3 µM (MOLT-4; MTS; 72 h).
With `Cc1c(-c2ccc(N3CCc4cccc(C(=O)Nc5nc6ccccc6s5)c4C3)nc2C(=O)NCCCCCCCCNc2cccc3c2C(=O)N(C2CCC(=O)NC2=O)C3=O)cnn1CC12CC3CC(CC(C3)C1)C2` (stereo not drawn) the IC50 was greater than 2 µM (MOLT-4; MTS; 48 h).
`Cc1ncsc1-c1ccc(CNC(=O)[C@@H]2C[C@@H](O)CN2C(=O)[C@@H](NC(=O)C2(F)CC2)C(C)(C)C)c(OCCOc2ccc(CN3CCN(c4cc(-c5ccccc5O)nnc4N)CC3)cc2)c1` gave an IC50 of 0.0161 µM (LNCaP; ATP luminescence; 7 days).
The IC50 of `O=C(NO)c1ccc(Cn2cnc3c(Nc4cccc([N+](=O)[O-])c4)ncnc32)cc1` is reported as 0.89 µM (Jurkat; MTT; 72 h).
For `COc1ccc(C=NNC(=O)c2cc(-c3ccccc3)n(-c3ccc(S(N)(=O)=O)cc3)n2)cc1OC`, the IC50 was 20.5 µM (PaCa-2; fluorescence; 48 h).
For `N#CC(=Cc1cn(Cc2ccc(Cl)cc2)c2ccccc12)C(=O)c1c[nH]c2ccccc12`, the IC50 was 4.9 µM (MIA PaCa-2; MTT; 48 h).
`Nc1ccccc1NC(=O)c1ccc(Cn2cnc3c(Nc4ccc(Cl)cc4)ncnc32)cc1` gave an IC50 of 0.49 µM (MOLT-4; MTT; 72 h).
The IC50 of `Cc1ncsc1-c1ccc([C@H](CC(=O)NCCCCCCCCNC(=O)c2nc(N3CCc4cccc(C(=O)Nc5nc6ccccc6s5)c4C3)ccc2-c2cnn(CC34CC5CC(CC(C5)C3)C4)c2C)NC(=O)[C@@H]2C[C@@H](O)CN2C(=O)[C@@H](NC(=O)C2(C#N)CC2)C(C)(C)C)cc1` is reported as 0.313 µM (MOLT-4; MTS; 48 h).
The IC50 of `O=C(CSc1nc2ccccc2s1)N/N=C/c1ccc(OCC(=O)Nc2cccc(Cl)c2)cc1` is reported as 19.6 µM (LN-229; MTS; 72 h).
`O=c1cc(OCc2cc(-c3ccccc3)no2)c2ccccc2o1` gave an IC50 of greater than 100 µM (LN-229; MTS; 72 h).
`NS(=O)(=O)c1ccc(-n2nc(C(=O)NN=Cc3ccccc3O)cc2-c2ccccc2)cc1` gave an IC50 of 10.9 µM (PaCa-2; fluorescence; 48 h).
`O=C(NO)c1ccc(Cn2cnc3c(Nc4ccc(F)c(Cl)c4)ncnc32)cc1` gave an IC50 of 1.2 µM (Jurkat; MTT; 72 h).
`Cc1ncsc1-c1ccc([C@H](C)NC(=O)[C@@H]2C[C@@H](O)CN2C(=O)[C@@H](NC(=O)CCCCCCCCCS(=O)(=O)NC(=O)c2nc(N3CCc4cccc(C(=O)Nc5nc6ccccc6s5)c4C3)ccc2-c2cnn(CC34CC5CC(CC(C5)C3)C4)c2C)C(C)(C)C)cc1` has an IC50 of 0.0119 µM (MOLT-4; MTS; 48 h).
For `COc1ccc(C=C(C#N)C(=O)c2c[nH]c3ccccc23)cc1OC`, the IC50 was 37 µM (MIA PaCa-2; MTT; 48 h).
For `C=C1C[C@@]23CC[C@H]4[C@@](C)(CCC[C@@]4(C)C(=O)O)[C@@H]2CC[C@@H]1C3`, the IC50 was 150 µM (T47D; MTT; 75 h).
The IC50 of `CCn1cc(C=C(C#N)C(=O)c2c[nH]c3ccc(OC)cc23)c2ccccc21` is reported as 15.5 µM (MIA PaCa-2; MTT; 48 h).
For `CC(C)C(=O)Nc1ccc([N+](=O)[O-])c(C(F)(F)F)c1`, the IC50 was 99.9 µM (LNCaP; MTS; 48 h).
For `FC(F)(F)c1ccc(-c2cc(CNc3cccc4cccnc34)on2)cc1`, the IC50 was 51.8 µM (LN-229; MTS; 72 h).
For `COc1cc([C@@H]2c3cc4c(cc3[C@@H](O[C@@H]3O[C@@H]5CO[C@@H](C)O[C@H]5[C@H](O)[C@H]3O)[C@H]3COC(=O)[C@H]23)OCO4)cc(OC)c1O`, the IC50 was 4.8 µM (LN-229; MTS; 72 h).
`COc1cc(C2C3=C(COC3=O)N(CCO)c3cc4c(cc32)CCC4)cc(OC)c1OC` (stereo not drawn) has an IC50 of 0.037 µM (BT-549; ATP luminescence; 48 h).
For `N#Cc1ccc(-c2cc(COc3cc(C(F)(F)F)nc4ccccc34)on2)cc1`, the IC50 was 23.9 µM (LN-229; MTS; 72 h).
`CCn1cc(C=C(C#N)C(=O)c2c[nH]c3cc(OC)ccc23)c2ccccc21` gave an IC50 of greater than 40 µM (MIA PaCa-2; MTT; 48 h).
